Type in all cases: cell-based
Test [1] concerns the target T1, Glucocorticoid receptor (Homo sapiens) (UniProt P04150).
T1 sequence (whole entry): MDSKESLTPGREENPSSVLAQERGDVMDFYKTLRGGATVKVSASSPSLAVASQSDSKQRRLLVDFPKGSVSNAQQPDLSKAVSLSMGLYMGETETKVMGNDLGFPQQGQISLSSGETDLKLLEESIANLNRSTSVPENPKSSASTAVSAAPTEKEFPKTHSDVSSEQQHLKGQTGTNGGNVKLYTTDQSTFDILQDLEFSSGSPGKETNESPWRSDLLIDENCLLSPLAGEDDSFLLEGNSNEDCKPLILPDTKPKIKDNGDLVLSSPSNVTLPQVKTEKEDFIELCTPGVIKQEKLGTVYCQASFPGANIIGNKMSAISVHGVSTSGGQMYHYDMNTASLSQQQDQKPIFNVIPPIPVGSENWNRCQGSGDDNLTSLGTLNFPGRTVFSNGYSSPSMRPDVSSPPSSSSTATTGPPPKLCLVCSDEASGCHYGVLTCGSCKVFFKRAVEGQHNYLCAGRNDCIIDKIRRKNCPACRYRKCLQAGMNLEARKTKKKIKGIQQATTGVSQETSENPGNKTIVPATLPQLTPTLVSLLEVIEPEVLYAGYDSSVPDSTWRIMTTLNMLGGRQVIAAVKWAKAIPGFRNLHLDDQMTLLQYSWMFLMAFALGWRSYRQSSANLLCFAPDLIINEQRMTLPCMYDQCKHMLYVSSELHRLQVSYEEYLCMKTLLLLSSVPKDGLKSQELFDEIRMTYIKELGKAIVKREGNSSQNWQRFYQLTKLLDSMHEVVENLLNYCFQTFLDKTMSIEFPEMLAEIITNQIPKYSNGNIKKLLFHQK
Put plainly: Transactivation of glucocorticoid receptor ligand binding domain (unknown origin) transfected in human HeLa cells assessed as activation of NP-1 by GAL4 luciferase reporter gene assay relative to dexamethasone. A digest of the protocol: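 HeLa line (NP-1) stably transfected with a GR ligand binding domain chimera in a GAL4 luciferase reporter system, run in agonist mode. Direct GR-LBD activation read as increased luciferase activity. Means of two or more experiments in triplicate.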
On the technique in general: A reporter such as luciferase makes a cellular process visible.

The target of test [2] is T1, Glucocorticoid receptor (Homo sapiens). Kind of test: Agonist activity at glucocorticoid receptor in human A549 cells assessed as inhibition of IL-1beta-induced NF-kappaB dependent E-selectin activation by luciferase reporter gene assay relative to dexamethasone.
Test [3] has as its target T2, Mineralocorticoid receptor (Homo sapiens, UniProt P08235).
T2 sequence (P08235 whole entry): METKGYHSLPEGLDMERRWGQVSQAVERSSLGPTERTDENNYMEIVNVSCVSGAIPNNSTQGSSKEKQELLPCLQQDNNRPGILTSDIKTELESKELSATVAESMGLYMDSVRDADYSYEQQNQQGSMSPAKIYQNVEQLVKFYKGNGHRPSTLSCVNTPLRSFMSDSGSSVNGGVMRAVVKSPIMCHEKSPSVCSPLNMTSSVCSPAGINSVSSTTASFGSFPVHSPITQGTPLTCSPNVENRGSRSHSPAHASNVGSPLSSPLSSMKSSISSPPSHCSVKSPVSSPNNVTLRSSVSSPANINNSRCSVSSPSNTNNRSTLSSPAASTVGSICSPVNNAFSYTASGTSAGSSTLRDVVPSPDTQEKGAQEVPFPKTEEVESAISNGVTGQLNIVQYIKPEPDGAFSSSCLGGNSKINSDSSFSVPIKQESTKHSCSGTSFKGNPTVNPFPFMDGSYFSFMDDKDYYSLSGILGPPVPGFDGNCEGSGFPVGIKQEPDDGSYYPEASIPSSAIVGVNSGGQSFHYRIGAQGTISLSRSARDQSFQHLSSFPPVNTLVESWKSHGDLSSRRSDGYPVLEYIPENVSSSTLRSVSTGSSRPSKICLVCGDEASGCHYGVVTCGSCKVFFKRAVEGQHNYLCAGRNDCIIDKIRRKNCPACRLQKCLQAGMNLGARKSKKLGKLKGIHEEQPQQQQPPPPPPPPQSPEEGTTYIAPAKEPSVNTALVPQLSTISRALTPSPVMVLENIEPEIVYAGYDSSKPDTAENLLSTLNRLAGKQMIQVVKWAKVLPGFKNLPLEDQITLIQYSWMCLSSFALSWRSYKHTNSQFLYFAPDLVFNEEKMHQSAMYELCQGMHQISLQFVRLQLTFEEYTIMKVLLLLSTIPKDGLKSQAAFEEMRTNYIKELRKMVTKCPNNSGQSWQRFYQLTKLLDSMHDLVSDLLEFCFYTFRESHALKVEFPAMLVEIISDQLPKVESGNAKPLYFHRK
Kind of test: Agonist activity at mineralocorticoid receptor in human A549 cells. A digest of the protocol: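 Cellular agonist assay in an A549 line with aldosterone as positive control. EC50 taken relative to % maximal efficacy. Means of duplicate experiments.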

The target of test [4] is T3, Glucocorticoid receptor (Homo sapiens, UniProt P04150).
T3 sequence (P04150 whole entry): T1 sequence (whole entry)
Put plainly: Transactivation of glucocorticoid receptor ligand binding domain (unknown origin) transfected in human HeLa cells assessed as activation of NP-1 by GAL4 luciferase reporter gene assay.

Test [5] addresses T3, Glucocorticoid receptor. Put plainly: Agonist activity at glucocorticoid receptor in human A549 cells assessed as inhibition of IL-1beta-induced NF-kappaB dependent E-selectin activation by luciferase reporter gene assay.

pEC50: −log10 of the molar value.

Turning to `CC(C)(C(=O)Nc1nncs1)[C@@H](c1ccccc1)c1ccc2c(cnn2-c2ccc(F)cc2)c1`, the Efficacy in test [1] stood at 106%; in test [2] it was 86%. Besides, the pEC50 (commonly the negative decadic logarithm of the EC50, by convention in mol/L) in test [3] is less than 5.30; at Glucocorticoid receptor [4] it was 8.24; at Glucocorticoid receptor [5], 8.40.

`CC(C)(C(=O)Nc1nncs1)[C@H](c1ccccc1)c1ccc2c(cnn2-c2ccc(F)cc2)c1`: in test [3], the pEC50 is less than 5.30.

(Values after ChEMBL document CHEMBL2424628, “Discovery of potent and selective nonsteroidal indazolyl amide glucocorticoid receptor agonists” (Bioorg Med Chem Lett, 2013).)
